Reference: ChEMBL document CHEMBL3817826, “H2S-Donating Doxorubicins May Overcome Cardiotoxicity and Multidrug Resistance” (J Med Chem, 2016)
The source made the active and inactive calls. The calls are words filed in the database; no cut-off is given here.

Experiments:
[1] = tested on: H9c2; test: Cytotoxicity in rat H9c2 cells at 5 uM incubated for 24 hrs by LDH release-based spectrofluorimetrical analysis relative to control; format: cell-based; settings: h9c2, 24 h
In short: (§1)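 Cells exposed 24 h to 5 μM drug in DMEM with 10% FBS at 37 °C, 5% CO2. Medium spun 12,000 × g 5 min. Cells sonicated in 82.3 mM triethanolamine phosphate-HCl pH 7.6. LDH in medium and lysate followed 6 min at 340 nm. Extracellular LDH reported as % of total dish activity, duplicate, n = 3, mean ± SD.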

[2] = tested on: U2OS; test: Reduction of doxorubicin-mediated cytotoxicity in human U2OS cells at 5 uM incubated for 24 hrs by DCFDA-AM probe-based fluorimetrical analysis relative to control; format: functional, cell-based
[3] = tested on: H9c2; test: Reduction of doxorubicin-mediated cytotoxicity in rat H9c2 cells at 5 uM incubated for 24 hrs by LDH release-based spectrofluorimetrical analysis relative to control; format: functional, cell-based
[4] = tested on: H9c2; test: Cytotoxicity in rat H9c2 cells assessed as reduction in basal ROS level at 5 uM incubated for 24 hrs in presence of hydroxocobalamin by DCFDA-AM probe-based fluorimetrical analysis; format: cell-based; settings: h9c2, 24 h
In short: (§2)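 H9c2 cells held 24 h with 5 μM drug plus 100 μM hydroxocobalamin, then loaded with 5 μM DCFDA-AM for 30 min at 37 °C. Fluorescence read at 492/517 nm, expressed as nmol ROS/mg protein. Duplicate, n = 3.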

[5] = tested on: U2OS; test: Activity at PgP in human U2OS/[…] cells assessed as Vmax for doxorubicin measured per mg of protein incubated for 20 mins by fluorimetrical analysis (reference value: […] +/- […] nmol/min); format: cell-based
[6] = tested on: H9c2; test: Cytotoxicity in rat H9c2 cells assessed as reduction in basal ROS level at 5 uM incubated for 24 hrs by DCFDA-AM probe-based fluorimetrical analysis; format: cell-based; settings: h9c2, 24 h
In short: (§3)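 After 24 h at 5 μM, 1×10^6 cells in 0.5 mL PBS were loaded with 5 μM DCFDA-AM for 30 min at 37 °C, spun and resuspended. Fluorescence read at ex 492/em 517 nm, expressed as nmol ROS/mg cell protein. Duplicate, n = 3, mean ± SD.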

[7] = tested on: U2OS; test: Increase in doxorubicin accumulation in human U2OS/DX30 cells at 5 uM incubated for 24 hrs by fluorimetrical analysis; format: functional, cell-based
[8] = tested on: U2OS; test: Reduction of doxorubicin-mediated ROS accumulation in human U2OS/DX580 cells at 5 uM incubated for 24 hrs by DCFDA-AM probe-based fluorimetrical analysis relative to control; format: functional, cell-based
[9] = tested on: U2OS; test: Effect on doxorubicin-mediated cytotoxicity in human U2OS/DX580 cells at 5 uM incubated for 24 hrs LDH release-based spectrofluorimetrical analysis relative to control; format: functional, cell-based; in short: as §1
[10] = tested on: U2OS; test: Reduction of doxorubicin-mediated ROS accumulation in human U2OS/DX30 cells at 5 uM incubated for 24 hrs by DCFDA-AM probe-based fluorimetrical analysis relative to control; format: functional, cell-based
[11] = tested on: U2OS; test: Increase in doxorubicin-mediated cytotoxicity in human U2OS/DX30 cells at 5 uM incubated for 24 hrs by LDH release-based spectrofluorimetrical analysis relative to control; format: functional, cell-based; in short: as §1
[12] = tested on: H9c2; test: Cytotoxicity in rat H9c2 cells at 5 uM incubated for 24 hrs in presence of hydroxocobalamin by LDH release-based spectrofluorimetrical analysis relative to control; format: cell-based; settings: h9c2, 24 h
In short: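 H9c2 cardiomyocytes given 5 μM drug for 24 h with 100 μM hydroxocobalamin as H2S scavenger. LDH measured at 340 nm over 6 min in medium and lysate. Extracellular activity taken as % of total, duplicate, n = 3.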

[13] = tested on: U2OS; test: Reduction of doxorubicin-mediated ROS accumulation in human U2OS/DX100 cells at 5 uM incubated for 24 hrs by DCFDA-AM probe-based fluorimetrical analysis relative to control; format: functional, cell-based
[14] = tested on: H9c2; test: Cytotoxicity in rat H9c2 cells at 5 uM coincubated with doxorubicin for 24 hrs in presence of hydroxocobalamin by LDH release-based spectrofluorimetrical analysis relative to control; format: cell-based; settings: h9c2, 24 h
[15] = tested on: U2OS; test: Effect on doxorubicin accumulation in human U2OS/DX580 cells at 5 uM incubated for 24 hrs by fluorimetrical analysis; format: functional, cell-based
[16] = tested on: U2OS; test: Increase in doxorubicin-mediated cytotoxicity in human U2OS/DX100 cells at 5 uM incubated for 24 hrs by LDH release-based spectrofluorimetrical analysis relative to control; format: functional, cell-based; in short: as §1
[17] = tested on: U2OS; test: Increase in doxorubicin accumulation in human U2OS/DX100 cells at 5 uM incubated for 24 hrs by fluorimetrical analysis; format: functional, cell-based
[18] = tested on: H9c2; test: Effect on doxorubicin accumulation in rat H9c2 cells at 5 uM incubated for 24 hrs by fluorimetrical analysis; format: functional, cell-based
[19] = tested on: U2OS; test: Cytotoxicity in human U2OS/DX30 cells at 5 uM incubated for 24 hrs by LDH release-based spectrofluorimetrical analysis; format: functional, cell-based; in short: as §1
[20] = tested on: H9c2; test: Cytotoxicity in rat H9c2 cells at 5 uM incubated for 24 hrs in presence of NAC by LDH release-based spectrofluorimetrical analysis relative to control; format: cell-based; settings: h9c2, 24 h
[21] = tested on: U2OS; test: Induction of intracellular ROS accumulation in human U2OS cells at 5 uM incubated for 24 hrs by DCFDA-AM probe-based fluorimetrical analysis relative to control; format: functional, cell-based; in short: as §3
[22] = tested on: U2OS; test: Induction of intracellular ROS accumulation in human U2OS/DX580 cells at 5 uM incubated for 24 hrs by DCFDA-AM probe-based fluorimetrical analysis relative to control; format: functional, cell-based; in short: as §3
[23] = tested on: H9c2; test: Cytotoxicity in rat H9c2 cells assessed as intracellular ROS accumulation at 5 uM incubated for 24 hrs in presence of hydroxocobalamin by DCFDA-AM probe-based fluorimetrical analysis relative to control; format: cell-based; settings: h9c2, 24 h; in short: as §2
[24] = Drug uptake in human U2OS/DX100 cells at 5 uM incubated for 24 hrs by fluorimetrical analysis; format: ADME, cell-based
In short: (§4)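 Intracellular drug measured after 24 h exposure to 5 μM. Cell lysates read fluorimetrically at ex 475/em 553 nm with cell-free blank subtracted. Converted by calibration curve to nmol drug/mg cell protein. Duplicate, n = 3, mean ± SD.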

[25] = Drug uptake in human U2OS/DX30 cells at 5 uM incubated for 24 hrs by fluorimetrical analysis; format: ADME, cell-based; in short: as §4
[26] = tested on: U2OS; test: Cytotoxicity in human U2OS/DX580 cells at 5 uM incubated for 24 hrs by LDH release-based spectrofluorimetrical analysis; format: functional, cell-based; in short: as §1
[27] = tested on: U2OS; test: Cytotoxicity in human U2OS/DX100 cells at 5 uM incubated for 24 hrs by LDH release-based spectrofluorimetrical analysis; format: functional, cell-based; in short: as §1
[28] = tested on: H9c2; test: Cytotoxicity in rat H9c2 cells assessed as reduction in ROS level at 5 uM incubated for 24 hrs in presence of NAC by DCFDA-AM probe-based fluorimetrical analysis; format: cell-based; settings: h9c2, 24 h
[29] = tested on: H9c2; test: Drug uptake in rat H9c2 cells at 5 uM incubated for 24 hrs by fluorimetrical analysis; format: ADME, cell-based; settings: h9c2, 24 h; in short: as §4
[30] = tested on: H9c2; test: Cytotoxicity in rat H9c2 cells […] at 5 uM incubated for 24 hrs in presence of dexrazoxane by LDH release-based spectrofluorimetrical analysis relative to control; format: cell-based; settings: h9c2, 24 h
[31] = Drug uptake in human U2OS/DX580 cells at 5 uM incubated for 24 hrs by fluorimetrical analysis; format: ADME, cell-based; in short: as §4
[32] = tested on: U2OS; test: Induction of intracellular ROS accumulation in human U2OS/DX100 cells at 5 uM incubated for 24 hrs by DCFDA-AM probe-based fluorimetrical analysis relative to control; format: functional, cell-based; in short: as §3
[33] = tested on: U2OS; test: Induction of intracellular ROS accumulation in human U2OS/DX30 cells at 5 uM incubated for 24 hrs by DCFDA-AM probe-based fluorimetrical analysis relative to control; format: functional, cell-based; in short: as §3
[34] = target: DNA topoisomerase 2-alpha (Homo sapiens) (UniProt P11388); test: Inhibition of human topoisomerase 2-mediated DNA cleavage at 5 uM using supercoiled pHOT1 plasmid as substrate by agarose gel electrophoresis
[35] = tested on: H9c2; test: Cytotoxicity in rat H9c2 cells assessed as intracellular ROS accumulation at 5 uM incubated for 24 hrs by DCFDA-AM probe-based fluorimetrical analysis relative to control; format: cell-based; settings: h9c2, 24 h; in short: as §3
[36] = tested on: U2OS; test: Activity at PgP in human […] cells assessed as Vmax measured per mg of protein incubated for 20 mins by fluorimetrical analysis; format: cell-based
In short: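 U-2OS/DX580 cells exposed 20 min to 0-50 μM drug, washed, intracellular doxorubicin read fluorimetrically; parallel dishes left a further 10 min at 37 °C before reading. Efflux rate (difference, nmol extruded/min/mg cell protein) plotted against initial concentration; Vmax and Km fitted. Means ± SD, n = 3.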

Chain of DNA topoisomerase 2-alpha (Homo sapiens) (P11388 whole entry): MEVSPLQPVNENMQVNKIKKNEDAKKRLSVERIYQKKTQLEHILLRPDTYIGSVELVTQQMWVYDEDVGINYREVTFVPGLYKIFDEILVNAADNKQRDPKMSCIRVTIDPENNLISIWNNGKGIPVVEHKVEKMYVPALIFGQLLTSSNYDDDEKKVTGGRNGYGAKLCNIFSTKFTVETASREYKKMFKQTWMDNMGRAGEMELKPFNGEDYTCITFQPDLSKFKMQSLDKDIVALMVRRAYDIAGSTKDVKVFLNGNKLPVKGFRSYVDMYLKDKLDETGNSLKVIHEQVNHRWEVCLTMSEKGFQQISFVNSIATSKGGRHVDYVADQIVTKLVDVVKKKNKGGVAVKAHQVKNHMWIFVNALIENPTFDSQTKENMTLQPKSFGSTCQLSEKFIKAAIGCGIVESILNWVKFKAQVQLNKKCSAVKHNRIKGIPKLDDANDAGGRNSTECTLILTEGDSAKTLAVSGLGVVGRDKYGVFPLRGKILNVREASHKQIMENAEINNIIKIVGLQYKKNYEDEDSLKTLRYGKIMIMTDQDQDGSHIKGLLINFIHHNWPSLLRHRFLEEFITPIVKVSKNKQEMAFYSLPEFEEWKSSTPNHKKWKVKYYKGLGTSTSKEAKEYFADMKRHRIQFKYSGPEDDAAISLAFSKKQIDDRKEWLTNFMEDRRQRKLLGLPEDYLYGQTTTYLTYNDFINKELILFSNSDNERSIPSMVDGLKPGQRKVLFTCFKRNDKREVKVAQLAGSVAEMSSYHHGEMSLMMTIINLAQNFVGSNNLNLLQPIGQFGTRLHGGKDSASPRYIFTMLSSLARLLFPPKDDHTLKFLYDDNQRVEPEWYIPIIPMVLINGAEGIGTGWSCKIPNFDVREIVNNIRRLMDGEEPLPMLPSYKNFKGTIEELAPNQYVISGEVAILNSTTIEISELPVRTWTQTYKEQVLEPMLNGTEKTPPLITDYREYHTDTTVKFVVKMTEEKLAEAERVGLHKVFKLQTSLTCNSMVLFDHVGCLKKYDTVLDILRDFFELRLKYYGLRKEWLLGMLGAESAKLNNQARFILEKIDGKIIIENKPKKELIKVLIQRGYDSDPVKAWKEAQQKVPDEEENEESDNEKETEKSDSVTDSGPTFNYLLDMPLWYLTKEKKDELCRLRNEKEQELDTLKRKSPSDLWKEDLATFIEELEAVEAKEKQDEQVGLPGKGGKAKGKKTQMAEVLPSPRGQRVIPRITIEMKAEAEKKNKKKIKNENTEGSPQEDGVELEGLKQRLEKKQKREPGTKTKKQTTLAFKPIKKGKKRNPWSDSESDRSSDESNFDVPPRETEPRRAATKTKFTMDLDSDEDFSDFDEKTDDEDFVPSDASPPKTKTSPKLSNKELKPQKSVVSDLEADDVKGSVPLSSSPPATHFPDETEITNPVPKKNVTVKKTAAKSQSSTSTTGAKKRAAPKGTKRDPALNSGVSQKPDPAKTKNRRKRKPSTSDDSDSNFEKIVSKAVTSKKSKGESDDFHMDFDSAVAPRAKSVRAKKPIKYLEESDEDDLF

For `O=C(O)c1ccc(-c2ssc(=S)c2-c2ccccc2)cc1`, the Activity [1] was “Non-toxic”, the Activity [2] was “Active” and the Activity [3] was “Active”. For the same compound, the Activity [4] was “Toxic”, the Vmax [5] was 16 nmol/min/mg and the Activity [6] was “Non-toxic”. For the same compound, the Activity [7] was “Active”, the Activity [8] was “Active” and the Activity [9] was “inactive”. The Activity [10] was “Active”, the Activity [11] was “Active” and the Activity [12] was “Toxic”. For the same compound, the Activity [13] was “Active”, the Activity [14] was “Toxic” and the Activity [15] was “inactive”. For the same compound, the Activity [16] was “Active”, the Activity [17] was “Active” and the Activity [18] was “inactive”.

For `COc1cccc2c1C(=O)c1c(O)c3c(c(O)c1C2=O)C[C@@](O)(C(=O)CO)C[C@@H]3O[C@H]1C[C@H](N)[C@H](O)[C@H](C)O1.Cl` [DOXORUBICIN HYDROCHLORIDE], the Activity [19] was “inactive”, the Activity [20] was “Non-toxic” and the Activity [1] was “Toxic”. The Activity [21] was “Active”, the Activity [22] was “inactive” and the Activity [23] was “Toxic”. For the same compound, the Drug uptake [24] was “Not Active”, the Drug uptake [25] was “Not Active” and the Activity [26] was “inactive”. The Activity [27] was “inactive”, the Activity [28] was “Non-toxic” and the Drug uptake [29] was “Active”. The Activity [30] was “Toxic”, the Drug uptake [31] was “Not Active” and the Activity [32] was “inactive”. The Activity [33] was “inactive”, the inhibition [34] was “inactive” and the Activity [35] was “Toxic”. The Vmax [36] was 24.1 nmol/min/mg.
